# Source: PubChem
# TbHK1 inh = T. brucei hexokinase 1 inhibition. inhibition, % at 10 µM. hit rate 0.11% among 220,000. AID 1430. recombinant TbHK1, G6PDH-coupled NADH A340;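 active means inhibition of 50% or more in the single-dose primary screen; inactive means inhibition below 50%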
# HKDC1 inhibitor = HKDC1 (human) hexokinase inhibition; recombinant HKDC1, G6PDH/diaphorase resazurin coupled fluorescence; inhibition, % at 20 µM; hit rate 0.16% among 340,000; AID 493160;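 active means inhibition above about 35% when tested at 20 µM, limit read from the data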;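 further: plate controls were DMSO wells with enzyme for no effect and DMSO wells lacking enzyme for full effect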
#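 Incubation: 90 min at room temperature in dark / Material: recombinant HKDC1 (HK5) hexokinase enzyme, produced in-house / Quantity: enzyme 5 µg/mL final / Compound: one dose of 20 µM, 1% DMSO / Reagent: glucose and ATP substrates / Buffer or medium: Tris pH 8.0 buffer with MgCl2, Tween-20, BSA, BME / Technique: resorufin fluorescence at 613 nm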
# PfG6PD inh = PfG6PD (Plasmodium falciparum) enzyme inhibition | hit rate 0.78% among 350,000 | inhibition, % at 20 µM | PfGluPho enzyme, NADPH resazurin-diaphorase fluorescence;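 active means inhibition reaching at least a set limit at 20 µM in the primary screen, cut at about 59% in these data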;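 further: 0% = DMSO wells with substrate and 100% = DMSO wells lacking glucose-6-phosphate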
# EP2 mod = modulates human prostaglandin E2 receptor EP2 signaling; P43116; EP2-expressing cells, cAMP HTRF FRET, PGE2 co-stimulation; induction, % at 25 µM; hit rate 0.83% among 260,000; AID 940;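 active means compounds whose cAMP rise, as percent of the full-agonist control response, exceeds 60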;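 further: rat C6 glioma line stably carrying human EP2 under a CMV promoter; the protocol text gives 20 µM as final concentration; 100% = response of wells given 1 µM PGE2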
# EP2 antag = inhibitors of human EP2 prostaglandin E2 receptor. C6 glioma cells expressing human EP2, cAMP TR-FRET; cells stimulated with saturating PGE2. inhibition, % at 25 µM. hit rate 0.52% among 260,000. AID 1422;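 active means percent inhibition above 40 after rounding to a whole number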;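 further: rat C6 glioma host cells with rolipram phosphodiesterase inhibitor present; the protocol text gives 20 µM as final concentration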
# PHOSPHO1 block = inhibitors of human PHOSPHO1 phosphatase | recombinant PHOSPHO1, absorbance phosphatase assay | inhibition, % at 13.3 µM | hit rate 1.1% among 290,000 | AID 1565; in the data active means inhibition above about 60%
# PfG6PD confirm = confirmation of Plasmodium falciparum G6PD inhibitors; shares compounds with PfG6PD inh; recombinant PfGluPho, NADPH-diaphorase-resazurin fluorescence; inhibition, % at 20 µM; hit rate 34% among 2,400;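 active means inhibition of at least 50% at 20 µM in any single replicate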;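 further: 0% = DMSO with substrate and 100% = DMSO lacking glucose-6-phosphate substrate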
# Diaph ctr 10uM = counter-screen for P. falciparum G6PD inhibitors: diaphorase inhibitors, oxidizers; shares compounds with PfG6PD inh; hit rate 39% among 820; diaphorase-coupled resazurin reduction, fluorescence, NADPH 10 uM; inhibition, % at 20 µM;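 active means average inhibition reaching 50% or more with the compound at 20 µM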;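 further: resorufin red fluorescence formed as diaphorase reduces resazurin using NADPH; 0% = DMSO with enzyme and 100% = DMSO without enzyme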
# Diaph ctr 30uM = diaphorase inhibition or oxidation at 30 uM NADPH; inhibition, % at 20 µM; AID 504863; shares compounds with PfG6PD inh; hit rate 29% among 820; Diaphorase/resazurin coupled assay, resorufin fluorescence;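 active means inhibition averaging 50% or more, tested at 20 µM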;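 further: 0% = DMSO with enzyme and 100% = DMSO wells lacking diaphorase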
# * = called active by the depositor; / = no result shown. This is a sample that favours compounds with a hit; in the whole collection about 2.5% have one here.
SMILES,TbHK1 inh,HKDC1 inhibitor,PfG6PD inh,EP2 mod,EP2 antag,PHOSPHO1 block,PfG6PD confirm,others
S=C(Nc1ccccn1)c1ccccn1,-5,4,67*,-16,11,43,13,
COc1ccc(-n2c(=S)[nH]c3c(sc(=S)n3-c3ccccc3)c2=O)c(OC)c1,-36,-13,89*,8,2,34,61*,Diaph ctr 10uM=-3;Diaph ctr 30uM=4
O=S(=O)(NC1CCCCC1)c1ccc(S(=O)(=O)N2CCCCC2)cc1,/,/,/,-76,10,/,/,
COc1ccc2cc(C)c3nn(CC(=O)Nc4cccc(C)n4)c(=O)n3c2c1,/,/,/,-21,/,/,/,
O=C(Nc1nnc(S(=O)(=O)N2CCCCC2)s1)c1cccc(Br)c1,/,2,100*,/,/,7,61*,Diaph ctr 10uM=69*;Diaph ctr 30uM=46
CC(=O)Nc1ccc2c(c1)C(=Nc1cccc(C)c1)c1ccccc1-2,/,4,11,/,/,/,/,
Brc1cccc(-c2nnc(SCc3nc4ccccc4[nH]3)o2)c1,-4,-4,60*,-29,/,18,13,
COc1c(Cl)cccc1-c1cn2ccc(C)cc2n1,-16,0,83*,-86,11,-7,29,
Cc1ccc(NNC(=O)Nc2ccc(Cl)cc2)nn1,0,2,68*,9,12,3,26,
CCC1CCCCN1C(=O)CSc1nc(-c2cccs2)cc(C(F)(F)F)n1 (stereo not given),/,/,/,50,9,/,/,
CCOc1ccc(Cl)cc1/C=N/NC(N)=O,-10,4,79*,33,5,50,53*,Diaph ctr 10uM=47;Diaph ctr 30uM=38
O=C(c1ccccc1)c1c[nH]c(C(=O)NNc2ccccc2)c1,-1,-4,69*,-56,15,-4,14,
Cc1cc2nnc(SCC(=O)N(C)C3CCS(=O)(=O)C3)n2c2ccccc12 (stereo not given),3,4,6,5,11,32,/,
Cc1occc1-c1nn(C2CCN(C(=O)Cc3ccccc3F)CC2)c(=O)o1,/,/,/,-58,4,/,/,
CC(C1OC(C)(C)C(O)C1O)[C@@H]1CC[C@]2(C)C3=CCC4C(C)(C)C(=O)CC[C@]4(C)C3CC[C@@]12C (stereo not given in full),/,/,/,3,12,/,/,
Cc1cc(S(=O)(=O)ON2C(=O)c3ccccc3C2=O)ccc1F,/,4,65*,/,/,7,6,
O=S(=O)(Nc1cccc2ccccc12)c1ccccc1,-4,12,34,15,11,20,/,
CS(=O)(=O)c1ccc(N)c(SSc2cc(S(C)(=O)=O)ccc2N)c1,/,9,97*,/,/,/,99*,Diaph ctr 10uM=-29;Diaph ctr 30uM=-20
CCOc1ccccc1Oc1nc(-c2ccccc2O)nc2ccccc12,/,2,86*,/,/,37,15,
CCN1c2ncccc2C(=O)NC12CCN(Cc1ccc(C)o1)CC2,/,/,/,-15,10,/,/,
O=c1cc(N2CCCCC2)c(-c2ccccc2)nn1Cc1ccc(Cl)cc1,-3,5,-14,53,4,10,/,
Cc1nc(-c2ccccc2)[nH]c(=O)c1Oc1ccc(Cl)cc1Cl,-2,7,-21,-10,5,16,/,
CC(=O)N1CCN(c2ccc(NC(=O)c3ccc4c(c3)OCCO4)cc2Cl)CC1,1,4,67*,-37,7,37,42,
Cn1c(N2CCN(CC(=O)NCc3cccs3)CC2)nc2ccccc21,/,/,/,13,7,/,/,
COc1ccc(C(=O)Nc2nnc(S(=O)(=O)N3CCCCCC3)s2)cc1OC,/,3,-32,/,/,15,/,
SMILES,TbHK1 inh,HKDC1 inhibitor,PfG6PD inh,EP2 mod,EP2 antag,PHOSPHO1 block,PfG6PD confirm,others
O=C(C1CCCCC1)N1CCC(n2nnc3cccnc32)CC1,/,/,/,-39,/,/,/,
CC1=CC(=O)C=C(C)C1=NOS(=O)(=O)c1ccccc1,25,12,112*,-25,56*,-6,111*,Diaph ctr 10uM=103*;Diaph ctr 30uM=100*
CCOC(=O)c1ccc(NC(=O)c2cc3ccccc3o2)cc1,2,-1,67*,48,19,-20,-16,
CC(=O)Nc1ccc(C(O)CN2CCC(O)(c3ccc(F)cc3)CC2)cc1 (stereo not given),/,/,/,-11,1,/,/,
Cc1cccc(C(=O)Nc2nnc(S(=O)(=O)N3CCC(C)CC3)s2)c1,/,1,70*,/,/,22,23,
CN(C)c1ccc2nc3ccc(=O)cc-3sc2c1,/,/,78*,/,/,/,49*,Diaph ctr 10uM=24;Diaph ctr 30uM=28
O=C(CCCOc1ccc(Cl)cc1Cl)N/N=C/c1cccc([N+](=O)[O-])c1,-4,17,112*,-31,12,-9,69*,Diaph ctr 10uM=59*;Diaph ctr 30uM=48
COc1ccc(CCNc2nc(C)c(C(C)=O)s2)cc1OC,/,-12,61*,/,/,20,20,
CCCCCCn1c(=O)n2n(c1=O)[C@@H]1CN(S(=O)(=O)c3ccc(C)cc3)C[C@]1(O)[C@@H](OC(=O)NCc1ccccc1)C2,/,/,67*,/,/,/,-15,
O=C(c1ncoc1-c1cccs1)N1CCN(Cc2ccc3c(c2)OCO3)CC1,/,/,/,-82,13,/,/,
CCSS(=O)(=O)c1cccc2cccnc12,29,2,80*,-38,14,55,2,
O=C(O)c1cccc2c1C(=O)c1ccccc1C2=O,-11,4,-7,11,2,-43,/,
Cc1nc(SCC(=O)Nc2ccc3[nH]c(=O)[nH]c3c2)nc(C)c1C,/,0,64*,/,/,/,8,
CN(C)CCCN1C(=O)C(=O)/C(=C(\O)c2ccc(Cl)cc2)C1c1ccccn1 (stereo not given),/,/,/,-2,12,/,/,
COc1ccc2c(c1)c1nnc(SCC(=O)N(C)C3CCCCC3)nc1n2C,/,/,/,-17,8,/,/,
COc1ccc(C(C)=O)c(OCC(=O)NCCC2=CCCCC2)c1,/,/,65*,/,/,/,44,
O=C(CCC1CCCC1)N1CCC(n2nc(-c3cccs3)ccc2=O)CC1,/,/,/,-34,/,/,/,
Cc1[nH]n(-c2ccccc2)c(=S)c1C=Nc1cccc([N+](=O)[O-])c1,-3,2,110*,18,19,107*,48,
COC(=O)[C@H]1CCc2ccccc2N1C(=O)Cc1ccc(Cl)cc1,/,/,/,10,/,/,/,
